Test results as given in paper PMC6221089 (Diabetes, Obesity & Metabolism, 2018).
No end group written: not given here.

Legend:
[1] = tested on: people with type 2 diabetes; assay: Safety assessments; format: in vivo
Method in brief: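 Treatment-emergent adverse events counted from baseline to the follow-up visit: those starting on or after the first treatment day and no later than follow-up. Dosing was once-weekly s.c. self-injection for 13 doses per crossover period (0.25, 0.5, then 1.0 mg escalation; placebo volume-matched). Follow-up was in the final week of the second 5-week sampling period.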

[2] = tested on: people with type 2 diabetes; assay: Vital signs during the hypoglycaemic clamp; format: in vivo
Method in brief: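 Heart rate and systolic and diastolic BP recorded at each 30-min target PG level of the stepwise hypoglycaemic clamp. Each value is the mean of two readings, at 0 and 30 min. The clamp was run about 48 h after the 13th weekly s.c. dose, with participants fasted and supine or semi-supine.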

[3] = tested on: people with type 2 diabetes; format: in vivo
Method in brief: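 Stepwise hypoglycaemic clamp about 48 h after the 13th weekly s.c. dose; participants fasted (water allowed), supine or semi-supine, with 30-min target PG plateaux. At each target level, symptoms were scored on the Edinburgh Hypoglycaemia Scale and recognition recorded as a yes/no answer to "Do you feel hypo?".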

plasma glucose = format: in vivo, people with type 2 diabetes
Method in brief: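 Clamp performed about 48 h after the 13th dose, with four 30-min target PG levels. AUC of glucose infusion rate computed at each level. Fasting PG measured on the morning of the day before the clamp. Recovery defined as PG ≥4.0 mmol/L, timed from termination of the insulin infusion at nadir; spontaneous recovery meant reaching this <40 min.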

[4] = tested on: counterregulatory responses to hypoglycaemia; conditions: cited from earlier work
[5] = LEADER trial; cited from earlier work
[6] = once-weekly s.c. treatment, 13 doses

CC[C@H](C)[C@H](NC(=O)[C@H](Cc1ccccc1)NC(=O)[C@H](CCC(=O)O)NC(=O)[C@H](CCCCNC(=O)COCCOCCNC(=O)COCCOCCNC(=O)CC[C@H](NC(=O)CCCCCCCCCCCCCCCCC(=O)O)C(=O)O)NC(=O)[C@H](C)NC(=O)[C@H](C)NC(=O)[C@H](CCC(N)=O)NC(=O)CNC(=O)[C@H](CCC(=O)O)NC(=O)[C@H](CC(C)C)NC(=O)[C@H](Cc1ccc(O)cc1)NC(=O)[C@H](CO)NC(=O)[C@H](CO)NC(=O)[C@@H](NC(=O)[C@H](CC(=O)O)NC(=O)[C@H](CO)NC(=O)[C@@H](NC(=O)[C@H](Cc1ccccc1)NC(=O)[C@@H](NC(=O)CNC(=O)[C@H](CCC(=O)O)NC(=O)C(C)(C)NC(=O)[C@@H](N)Cc1cnc[nH]1)[C@@H](C)O)[C@@H](C)O)C(C)C)C(=O)N[C@@H](C)C(=O)N[C@@H](Cc1c[nH]c2ccccc12)C(=O)N[C@@H](CC(C)C)C(=O)N[C@H](C(=O)N[C@@H](CCCNC(=N)N)C(=O)NCC(=O)N[C@@H](CCCNC(=N)N)C(=O)NCC(=O)O)C(C)C [semaglutide]
Severity of adverse events ([1]; all events, both treatments): mild or moderate | Clinical laboratory assessments (including amylase, lipase and calcitonin), physical examination or ECG ([1]; baseline to follow-up): No safety findings | Development of anti-semaglutide antibodies ([1]; baseline to follow-up): no participant developed anti‐semaglutide antibodies | Deaths or pancreatitis cases ([1]; during the trial): No deaths or pancreatitis cases | Diastolic BP, mean (SD) change from baseline to end-of-treatment [1, 6]: −2 [10] mm Hg | Heart rate, mean (SD) change from baseline to end-of-treatment [1, 6]: 6 [8] beats/min | Systolic BP, mean (SD) change from baseline to end-of-treatment [1, 6]: −8 [16] mm Hg | Response to hypoglycaemia for heart rate, systolic or diastolic BP vs placebo [2]: no systematic differences | Estimated mean hypoglycaemic symptom score vs placebo ([3]; Edinburgh Hypoglycaemia Scale, target PG level 5.5 mmol/L): No difference | Effect on cognitive function ([3]; Trail Making-B, Digit Symbol Substitution, Four-Choice Reaction Time tests, all PG levels): no effect | Hypoglycaemia recognition, answer to "Do you feel hypo?" ([3]; target level 5.5 mmol/L): all participants answered “no” | Time to reach recovery (PG ≥4.0 mmol/L) (plasma glucose; geometric mean): 44 min | Proportion of participants who recovered spontaneously (plasma glucose; reaching PG ≥4.0 mmol/L < 40 minutes after termination of the insulin infusion at nadir): ~ 50%

Native GLP‐1: incretin hormone secreted by intestinal L cells in response to food intake (HAEGTFTSDVSSYLEGQAAKEFIAWLVKGR; ends and bridges not checked; UniProt P01275 98-127, looked up)
Effect on the response to hypoglycaemia ([4]; healthy volunteers): no effect

liraglutide: GLP‐1 receptor agonist with a similar structure to semaglutide but a different pharmacokinetic profile
Effect on the counterregulatory responses to hypoglycaemia [4]: no effect | Incidence of severe hypoglycaemia compared with placebo [5]: statistically significantly lower
